Test results from ChEMBL document CHEMBL3526129, “Species differences in tissue distribution and enzyme activities of arylacetamide deacetylase in human, rat, and mouse” (Drug Metab Dispos, 2012).

Tests used:
[1] = Intrinsic clearance in human kidney microsome at 0.05 to 4 mM; format: ADME; conditions: microsomes, 4000 µM
Summary of the method: (§1)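 Phenacetin hydrolysis by tissue microsomes: 0.05–4 mM phenacetin with 0.4 mg/ml microsomal protein in 100 mM potassium phosphate (pH 7.4). p-Phenetidine formation was read within its linear time range. CLint was Vmax/Km, or the initial slope of velocity vs substrate when Km was high. Triplicate determinations. Human liver pooled (n=50), jejunum pooled (n=10), kidney and lung single donors.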

[2] = Intrinsic clearance in mouse Liver microsome at 0.05 to 4 mM; format: ADME; conditions: liver microsomes, read-out: CLH; summary of the method: as §1
[3] = biological target: T1, Arylacetamide deacetylase (Mus musculus, UniProt Q99PG0); assay: Ratio Vmax to Km in mouse recombinant AADAC; format: ADME
T1 sequence (Q99PG0 whole entry): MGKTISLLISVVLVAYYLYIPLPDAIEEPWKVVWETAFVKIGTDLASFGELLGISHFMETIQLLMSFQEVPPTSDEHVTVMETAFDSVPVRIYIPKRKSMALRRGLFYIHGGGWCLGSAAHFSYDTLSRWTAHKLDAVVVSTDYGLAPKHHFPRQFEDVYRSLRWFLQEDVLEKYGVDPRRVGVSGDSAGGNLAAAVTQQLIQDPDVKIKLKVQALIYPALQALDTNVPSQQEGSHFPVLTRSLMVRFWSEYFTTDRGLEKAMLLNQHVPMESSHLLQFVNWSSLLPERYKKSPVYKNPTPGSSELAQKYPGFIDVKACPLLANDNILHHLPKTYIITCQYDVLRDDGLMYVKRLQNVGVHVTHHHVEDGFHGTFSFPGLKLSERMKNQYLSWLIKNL

[4] = Intrinsic clearance in human lung microsome at 0.05 to 4 mM; format: ADME; conditions: microsomes, 4000 µM; summary of the method: as §1
[5] = biological target: T2, Arylacetamide deacetylase (Rattus norvegicus, UniProt Q9QZH8); assay: Ratio Vmax to Km in rat recombinant AADAC; format: ADME
T2 sequence (Q9QZH8 whole entry): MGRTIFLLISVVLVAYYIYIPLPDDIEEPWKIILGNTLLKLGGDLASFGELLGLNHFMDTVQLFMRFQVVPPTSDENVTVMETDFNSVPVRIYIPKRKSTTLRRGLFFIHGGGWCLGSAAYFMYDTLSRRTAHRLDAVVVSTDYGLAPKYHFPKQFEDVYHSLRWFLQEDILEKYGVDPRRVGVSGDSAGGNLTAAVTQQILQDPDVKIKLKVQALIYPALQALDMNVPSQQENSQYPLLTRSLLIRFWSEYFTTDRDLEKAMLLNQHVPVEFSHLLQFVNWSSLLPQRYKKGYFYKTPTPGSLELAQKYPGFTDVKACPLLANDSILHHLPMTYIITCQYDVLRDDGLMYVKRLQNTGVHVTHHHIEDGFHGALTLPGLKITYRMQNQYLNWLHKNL

[6] = Intrinsic clearance in rat Liver microsome at 0.05 to 4 mM; format: ADME; conditions: liver microsomes, read-out: CLH; summary of the method: as §1
[7] = Intrinsic clearance in human jejunum microsome at 0.05 to 4 mM; format: ADME; conditions: jejunum microsomes; summary of the method: as §1
[8] = Intrinsic clearance in rat kidney microsome at 0.05 to 4 mM; format: ADME; conditions: kidney microsomes; summary of the method: as §1
[9] = Intrinsic clearance in mouse jejunum microsome at 0.05 to 4 mM; format: ADME; conditions: jejunum microsomes
[10] = biological target: T3, Arylacetamide deacetylase (Homo sapiens, UniProt P22760); assay: Ratio Vmax to Km in human recombinant AADAC; format: ADME
T3 sequence (P22760 whole entry): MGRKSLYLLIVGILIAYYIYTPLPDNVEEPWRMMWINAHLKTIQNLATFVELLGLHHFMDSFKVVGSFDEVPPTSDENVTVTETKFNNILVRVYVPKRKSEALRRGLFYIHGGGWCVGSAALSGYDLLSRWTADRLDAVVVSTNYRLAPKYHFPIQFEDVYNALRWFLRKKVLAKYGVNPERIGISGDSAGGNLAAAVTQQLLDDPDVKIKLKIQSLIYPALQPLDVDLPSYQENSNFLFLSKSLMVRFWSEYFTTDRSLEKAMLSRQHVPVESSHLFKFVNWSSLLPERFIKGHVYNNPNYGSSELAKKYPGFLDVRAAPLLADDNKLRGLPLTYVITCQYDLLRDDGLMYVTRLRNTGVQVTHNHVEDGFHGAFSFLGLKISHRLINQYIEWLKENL

[11] = Intrinsic clearance in mouse kidney microsome at 0.05 to 4 mM; format: ADME; conditions: kidney microsomes; summary of the method: as §1
[12] = Intrinsic clearance in rat lung microsome at 0.05 to 4 mM; format: ADME; conditions: lung microsomes
[13] = system: Liver microsome; assay: Intrinsic clearance in human Liver microsome at 0.05 to 4 mM; format: ADME; conditions: microsomes, 4000 µM; summary of the method: as §1
[14] = Intrinsic clearance in rat jejunum microsome at 0.05 to 4 mM; format: ADME; conditions: jejunum microsomes
[15] = Intrinsic clearance in human jejunum microsome at 0.05 to 1 mM; format: ADME; conditions: jejunum microsomes
[16] = Intrinsic clearance in mouse Liver microsome at 0.05 to 1 mM; format: ADME; conditions: liver microsomes, read-out: CLH
[17] = biological target: T3, Arylacetamide deacetylase; assay: Inhibition of AADAC in human jejunum microsome
Summary of the method: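 Flutamide hydrolysis to FLU-1 by pooled human jejunum (n = 10) or single-donor human renal microsomes at 0.4 mg/ml in 100 mM potassium phosphate (pH 7.4). Flutamide was 0.005–0.75 mM (jejunum) or 0.025–0.75 mM (kidney). Kinetics were fitted to the substrate inhibition equation, combined with Michaelis-Menten for jejunum. Triplicate determinations.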

[18] = biological target: T3, Arylacetamide deacetylase; assay: Inhibition of AADAC in human liver microsome
[19] = Intrinsic clearance in human Liver microsome at 0.05 to 1 mM; format: ADME; conditions: liver microsomes, read-out: CLH
[20] = biological target: T3, Arylacetamide deacetylase; assay: Inhibition of human recombinant AADAC
[21] = substrate: CCOc1ccc(NC(C)=O)cc1; assay: Activity of rat recombinant AADAC; format: ADME
Summary of the method: (§2)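 Sf21 insect cells were infected with baculovirus carrying intact human, rat or mouse AADAC, harvested after 7 days, and homogenized by freeze-thaw. Homogenate was incubated in 100 mM potassium phosphate (pH 7.4). Flutamide (0.025–0.75 mM) used 0.4 mg/ml; phenacetin (0.05–4 mM) used 0.4 mg/ml for human and 0.2 mg/ml for rat or mouse; rifampicin (0.005–1 mM) used 0.5 mg/ml. Activity was normalized to immunoblot-derived AADAC expression units. Triplicate determinations.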

[22] = substrate: CCOc1ccc(NC(C)=O)cc1; assay: Activity of AADAC in rat lung microsome; format: ADME
Summary of the method: (§3)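 Hydrolase activity of tissue microsomes in 0.2 ml mixtures of 100 mM potassium phosphate (pH 7.4). Microsomal protein: 0.4 mg/ml for flutamide (0.025–0.75 mM) and phenacetin (0.05–4 mM); 0.5 mg/ml for rifampicin (0.005–1 mM). Products measured were FLU-1, p-phenetidine and 25-deacetylrifampicin, within linear ranges. Three independent experiments.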

[23] = substrate: CCOc1ccc(NC(C)=O)cc1; assay: Activity of AADAC in rat kidney microsome; format: ADME; summary of the method: as §3
[24] = substrate: CCOc1ccc(NC(C)=O)cc1; assay: Activity of AADAC in rat liver microsome; format: ADME; summary of the method: as §3
[25] = substrate: CCOc1ccc(NC(C)=O)cc1; assay: Activity of AADAC in rat jejunum microsome; format: ADME; summary of the method: as §3
[26] = substrate: CCOc1ccc(NC(C)=O)cc1; assay: Activity of AADAC in mouse lung microsome; format: ADME; summary of the method: as §3
[27] = substrate: CCOc1ccc(NC(C)=O)cc1; assay: Activity of AADAC in mouse kidney microsome; format: ADME; summary of the method: as §3
[28] = substrate: CCOc1ccc(NC(C)=O)cc1; assay: Activity of AADAC in mouse liver microsome; format: ADME; summary of the method: as §3
[29] = substrate: CCOc1ccc(NC(C)=O)cc1; assay: Activity of mouse recombinant AADAC; format: ADME; summary of the method: as §2
[30] = substrate: CCOc1ccc(NC(C)=O)cc1; assay: Activity of AADAC in mouse jejunum microsome; format: ADME; summary of the method: as §3
[31] = substrate: CCOc1ccc(NC(C)=O)cc1; assay: Activity of AADAC in human kidney microsome; format: ADME; summary of the method: as §3
[32] = substrate: CO[C@H]1/C=C/O[C@@]2(C)Oc3c(C)c(O)c4c(O)c(c(/C=N/N5CCN(C)CC5)c(O)c4c3C2=O)NC(=O)/C(C)=C\C=C\[C@H](C)[C@H](O)[C@@H](C)[C@@H](O)[C@@H](C)[C@H](OC(C)=O)[C@@H]1C; assay: (§4) Activity of human recombinant AADAC; format: ADME; summary of the method: as §2
[33] = substrate: CCOc1ccc(NC(C)=O)cc1; assay: as §4; format: ADME; summary of the method: as §2
[34] = substrate: CO[C@H]1/C=C/O[C@@]2(C)Oc3c(C)c(O)c4c(O)c(c(/C=N/N5CCN(C)CC5)c(O)c4c3C2=O)NC(=O)/C(C)=C\C=C\[C@H](C)[C@H](O)[C@@H](C)[C@@H](O)[C@@H](C)[C@H](OC(C)=O)[C@@H]1C; assay: (§5) Activity of AADAC in human liver microsome; format: ADME; summary of the method: as §3
[35] = substrate: CCOc1ccc(NC(C)=O)cc1; assay: as §5; format: ADME; summary of the method: as §3
[36] = substrate: CCOc1ccc(NC(C)=O)cc1; assay: Activity of AADAC in human lung microsome; format: ADME; summary of the method: as §3
[37] = substrate: CO[C@H]1/C=C/O[C@@]2(C)Oc3c(C)c(O)c4c(O)c(c(/C=N/N5CCN(C)CC5)c(O)c4c3C2=O)NC(=O)/C(C)=C\C=C\[C@H](C)[C@H](O)[C@@H](C)[C@@H](O)[C@@H](C)[C@H](OC(C)=O)[C@@H]1C; assay: (§6) Activity of AADAC in human jejunum microsome; format: ADME; summary of the method: as §3
[38] = substrate: CCOc1ccc(NC(C)=O)cc1; assay: as §6; format: ADME; summary of the method: as §3

Molecule: CCOc1ccc(NC(C)=O)cc1 [PHENACETIN]
- CL [1]: 0.2 µL/min/mg
- microsomal CLint at up to 4000 µM [2]: 1.3 µL/min/mg
- Vmax/Km [3]: 5.7 uL/min/U
- CL [4]: 0.4 µL/min/mg
- Vmax/Km [5]: 2.2 uL/min/U
- microsomal CLint at up to 4000 µM [6]: 0.2 µL/min/mg
- microsomal CLint at up to 4000 µM [7]: 4 µL/min/mg
- microsomal CLint at up to 4000 µM [8]: 0.1 µL/min/mg
- microsomal CLint at up to 4000 µM [9]: 0.1 µL/min/mg
- Vmax/Km [10]: 3.5 uL/min/U
- microsomal CLint at up to 4000 µM [11]: 0.4 µL/min/mg
- microsomal CLint at up to 4000 µM [12]: 0.1 µL/min/mg
- CLH [13]: 1.1 µL/min/mg
- microsomal CLint at up to 4000 µM [14]: 0.1 µL/min/mg

Molecule: CO[C@H]1/C=C/O[C@@]2(C)Oc3c(C)c(O)c4c(O)c(c(/C=N/N5CCN(C)CC5)c(O)c4c3C2=O)NC(=O)/C(C)=C\C=C\[C@H](C)[C@H](O)[C@@H](C)[C@@H](O)[C@@H](C)[C@H](OC(C)=O)[C@@H]1C [RIFAMPIN]
- microsomal CLint at up to 1000 µM [15]: 0.7 µL/min/mg
- microsomal CLint at up to 1000 µM [16]: 0.2 µL/min/mg
- Ki [17]: 700 µM
- Ki [18]: 200 µM
- microsomal CLint at up to 1000 µM [19]: 0.7 µL/min/mg
- Ki [20]: 300 µM

B1: Arylacetamide deacetylase (Rattus norvegicus) (protein)
chain: T2 sequence (Q9QZH8 whole entry)
- Km [21]: 5.8 mM
- Km [22]: 5.3 mM
- Vmax [22]: 0.0001 µmol/min/mg
- Km [23]: 9.3 mM
- Vmax [23]: 0.0006 µmol/min/mg
- Km [24]: 29.8 mM
- Vmax [24]: 0.0059 µmol/min/mg
- Km [25]: 4.6 mM
- Vmax [25]: 0.0003 µmol/min/mg

B2: Arylacetamide deacetylase (Mus musculus) (protein)
chain: T1 sequence (Q99PG0 whole entry)
- Km [26]: 2.9 mM
- Vmax [26]: 0.0001 µmol/min/mg
- Km [27]: 7.1 mM
- Vmax [27]: 0.0029 µmol/min/mg
- Km [28]: 9.8 mM
- Vmax [28]: 0.0171 µmol/min/mg
- Km [29]: 1.6 mM
- Km [30]: 11.2 mM
- Vmax [30]: 0.0014 µmol/min/mg

B3: Arylacetamide deacetylase (Homo sapiens) (protein)
chain: T3 sequence (P22760 whole entry)
- Km [31]: 2.3 mM
- Vmax [31]: 0.0004 µmol/min/mg
- Km [32]: 0.2 mM
- Km [33]: 1.8 mM
- Km [34]: 0.4 mM
- Vmax [34]: 0.000273 µmol/min/mg
- Km [35]: 3.3 mM
- Vmax [35]: 0.0036 µmol/min/mg
- Km [36]: 7.4 mM
- Vmax [36]: 0.0008 µmol/min/mg
- Km [37]: 0.3 mM
- Vmax [37]: 0.000212 µmol/min/mg
- Km [38]: 2.5 mM
- Vmax [38]: 0.01 µmol/min/mg
